Converted amounts (≈) assume the structure as drawn. The source made the active and inactive calls. The rule behind the calls is not given here.
Assays:
Klebsiella aerogenes [1] = test: Antibacterial activity against Enterobacter aerogenes ATCC 13048 after 18 hrs by two fold serial dilution method; type: functional; conditions: ATCC 13048, 18 h
Klebsiella aerogenes [2] = test: Antibacterial activity against AcrAB-TolC-over producing Enterobacter aerogenes CM-64 after 18 hrs by two fold serial dilution method; type: functional; conditions: CM-64, 18 h
Klebsiella aerogenes [3] = test: Inhibition of AcrAB-TolC efflux pump in Enterobacter aerogenes CM-64 assessed as effect on nalidixic acid MIC at 62.5 uM relative to control
Klebsiella aerogenes [4] = test: Inhibition of AcrAB-TolC efflux pump in Enterobacter aerogenes ATCC 13048 assessed as effect on nalidixic acid MIC at 62.5 uM relative to control
Klebsiella aerogenes [5] = test: Inhibition of AcrAB-TolC efflux pump in Enterobacter aerogenes CM-64 assessed as fold decrease in nalidixic acid MIC at 333 uM relative to control
Summary of the method: (§1)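 Nalidixic acid MIC (two-fold serial dilutions, about 10^6 cells/mL Mueller-Hinton broth, 18 h, 37 C) determined with a fixed sub-inhibitory level of compound present during incubation. Activity gain A = nalidixic acid MIC without compound divided by MIC with compound. PAbN at 0.050 mM served as reference inhibitor.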

Klebsiella aerogenes [6] = test: Inhibition of AcrAB-TolC efflux pump in Enterobacter aerogenes CM-64 assessed as fold decrease in nalidixic acid MIC at 62.5 uM relative to control; summary of the method: as §1
Klebsiella aerogenes [7] = test: Inhibition of AcrAB-TolC efflux pump in Enterobacter aerogenes ATCC 13048 assessed as fold decrease in nalidixic acid MIC at 62.5 uM relative to control; summary of the method: as §1
Klebsiella aerogenes [8] = test: Inhibition of AcrAB-TolC efflux pump in Enterobacter aerogenes CM-64 assessed as fold decrease in nalidixic acid MIC at 100 uM relative to control; summary of the method: as §1
Klebsiella aerogenes [9] = test: Inhibition of AcrAB-TolC efflux pump in Enterobacter aerogenes ATCC 13048 assessed as effect on nalidixic acid MIC at 100 uM relative to control; summary of the method: as §1

## O=C(O)CN1C(=O)N(CCCCCN2CCCN3CCCN=C23)C(c2ccccc2)(c2ccccc2)C1=O
Klebsiella aerogenes [1]
  MIC: 1250 µM (≈ 647 µg/mL)
Klebsiella aerogenes [2]
  MIC: 1250 µM (≈ 647 µg/mL)
Klebsiella aerogenes [3]
  inhibition: inactive
Klebsiella aerogenes [4]
  inhibition: inactive

## O=C(O)CN1C(=O)N(CCCCCCN2CCCN3CCCN=C23)C(c2ccccc2)(c2ccccc2)C1=O
Klebsiella aerogenes [1]
  MIC: 1250 µM (≈ 665 µg/mL)
Klebsiella aerogenes [2]
  MIC: 1250 µM (≈ 665 µg/mL)
Klebsiella aerogenes [3]
  inhibition: inactive
Klebsiella aerogenes [4]
  inhibition: inactive

## COC(=O)CN1C(=O)N(CCCCCCCCN2CCNCC2)C(c2ccccc2)(c2ccccc2)C1=O
Klebsiella aerogenes [1]
  MIC: 1250 µM (≈ 651 µg/mL)
Klebsiella aerogenes [2]
  MIC: 1250 µM (≈ 651 µg/mL)
Klebsiella aerogenes [3]
  inhibition: inactive
Klebsiella aerogenes [4]
  inhibition: inactive

## COC(=O)CN1C(=O)N(CC(O)CN2CCN(c3ccccc3)CC2)C(c2ccccc2)(c2ccccc2)C1=O (configuration not stated)
Klebsiella aerogenes [1]
  MIC: 5000 µM (≈ 2710 µg/mL)
Klebsiella aerogenes [2]
  MIC: 5000 µM (≈ 2710 µg/mL)
Klebsiella aerogenes [5]
  fold change (FC): 4

## CCOC(=O)N1CCN(CCCCCCN2C(=O)N(CC(=O)OC)C(=O)C2(c2ccccc2)c2ccccc2)CC1
Klebsiella aerogenes [1]
  MIC: 1250 µM (≈ 706 µg/mL)
Klebsiella aerogenes [2]
  MIC: 1250 µM (≈ 706 µg/mL)
Klebsiella aerogenes [3]
  inhibition: inactive
Klebsiella aerogenes [4]
  inhibition: inactive

## COc1ccccc1N1CCN(CCCCN2C(=O)N(CC(=O)O)C(=O)C2(c2ccccc2)c2ccccc2)CC1
Klebsiella aerogenes [1]
  MIC: 62.5 µM (≈ 34.8 µg/mL)
Klebsiella aerogenes [2]
  MIC: 250 µM (≈ 139 µg/mL)
Klebsiella aerogenes [6]
  fold change (FC): 4
Klebsiella aerogenes [7]
  fold change (FC): 2

## NCCCCN1C(=O)N(CC(=O)O)C(=O)C1(c1ccccc1)c1ccccc1
Klebsiella aerogenes [1]
  MIC: 1250 µM (≈ 477 µg/mL)
Klebsiella aerogenes [2]
  MIC: 1250 µM (≈ 477 µg/mL)
Klebsiella aerogenes [3]
  inhibition: inactive
Klebsiella aerogenes [4]
  inhibition: inactive

## NCCCN1C(=O)N(CC(=O)O)C(=O)C1(c1ccccc1)c1ccccc1
Klebsiella aerogenes [1]
  MIC: 1250 µM (≈ 459 µg/mL)
Klebsiella aerogenes [2]
  MIC: 1250 µM (≈ 459 µg/mL)
Klebsiella aerogenes [3]
  inhibition: inactive
Klebsiella aerogenes [4]
  inhibition: inactive

## O=C(O)CN1C(=O)N(CCCCN2CCCN3CCCN=C23)C(c2ccccc2)(c2ccccc2)C1=O
Klebsiella aerogenes [1]
  MIC: 1250 µM (≈ 630 µg/mL)
Klebsiella aerogenes [2]
  MIC: 1250 µM (≈ 630 µg/mL)
Klebsiella aerogenes [3]
  inhibition: inactive
Klebsiella aerogenes [4]
  inhibition: inactive

## NCCCCCCN1C(=O)N(CC(=O)O)C(=O)C1(c1ccccc1)c1ccccc1
Klebsiella aerogenes [1]
  MIC: 1250 µM (≈ 512 µg/mL)
Klebsiella aerogenes [2]
  MIC: 1250 µM (≈ 512 µg/mL)
Klebsiella aerogenes [3]
  inhibition: inactive
Klebsiella aerogenes [4]
  inhibition: inactive

## COC(=O)CN1C(=O)N(CCCCN2CCN(c3ccccc3)CC2)C(c2ccccc2)(c2ccccc2)C1=O
Klebsiella aerogenes [1]
  MIC: > 500 µM
Klebsiella aerogenes [2]
  MIC: > 500 µM
Klebsiella aerogenes [8]
  fold change (FC): 4
Klebsiella aerogenes [9]
  inhibition: inactive

## CCOC(=O)N1CCN(CCCCCN2C(=O)N(CC(=O)OC)C(=O)C2(c2ccccc2)c2ccccc2)CC1
Klebsiella aerogenes [1]
  MIC: 1250 µM (≈ 688 µg/mL)
Klebsiella aerogenes [2]
  MIC: 1250 µM (≈ 688 µg/mL)
Klebsiella aerogenes [3]
  inhibition: inactive
Klebsiella aerogenes [4]
  inhibition: inactive

## CCOC(=O)N1CCN(CCCCN2C(=O)N(CC(=O)O)C(=O)C2(c2ccccc2)c2ccccc2)CC1
Klebsiella aerogenes [1]
  MIC: 1250 µM (≈ 653 µg/mL)
Klebsiella aerogenes [2]
  MIC: 1250 µM (≈ 653 µg/mL)
Klebsiella aerogenes [3]
  inhibition: inactive
Klebsiella aerogenes [4]
  inhibition: inactive

## COc1ccccc1N1CCN(CCCN2C(=O)N(C)C(=O)C2(c2ccccc2)c2ccccc2)CC1
Klebsiella aerogenes [1]
  MIC: > 500 µM
Klebsiella aerogenes [2]
  MIC: > 500 µM
Klebsiella aerogenes [9]
  inhibition: inactive

## COC(=O)CN1C(=O)N(CC(O)CNC(C)C)C(c2ccccc2)(c2ccccc2)C1=O (configuration not stated)
Klebsiella aerogenes [1]
  MIC: 125 µM (≈ 54.9 µg/mL)
Klebsiella aerogenes [2]
  MIC: 125 µM (≈ 54.9 µg/mL)
Klebsiella aerogenes [3]
  inhibition: inactive
Klebsiella aerogenes [4]
  inhibition: inactive

## CCOC(=O)N1CCN(CCCCN2C(=O)N(CC(=O)OC)C(=O)C2(c2ccccc2)c2ccccc2)CC1
Klebsiella aerogenes [1]
  MIC: 1250 µM (≈ 671 µg/mL)
Klebsiella aerogenes [2]
  MIC: 1250 µM (≈ 671 µg/mL)
Klebsiella aerogenes [3]
  inhibition: inactive
Klebsiella aerogenes [4]
  inhibition: inactive

## CC(=O)OC(CN1CCN(c2ccccc2)CC1)CN1C(=O)N(C)C(=O)C1(c1ccccc1)c1ccccc1 (configuration not stated)
Klebsiella aerogenes [1]
  MIC: > 500 µM
Klebsiella aerogenes [2]
  MIC: > 500 µM
Klebsiella aerogenes [9]
  inhibition: inactive

## COc1ccccc1N1CCN(CC(O)CN2C(=O)N(CC(=O)O)C(=O)C2(c2ccccc2)c2ccccc2)CC1 (configuration not stated)
Klebsiella aerogenes [1]
  MIC: 125 µM (≈ 69.8 µg/mL)
Klebsiella aerogenes [2]
  MIC: 250 µM (≈ 140 µg/mL)
Klebsiella aerogenes [6]
  fold change (FC): 4
Klebsiella aerogenes [7]
  fold change (FC): 2

## COC(=O)CN1C(=O)N(CC(CN2CCN(c3ccccc3)CC2)OC(C)=O)C(c2ccccc2)(c2ccccc2)C1=O (configuration not stated)
Klebsiella aerogenes [1]
  MIC: 250 µM (≈ 146 µg/mL)
Klebsiella aerogenes [2]
  MIC: 250 µM (≈ 146 µg/mL)

## O=C1NC(=O)C(c2ccccc2)(c2ccccc2)N1CCCCN1CCN(c2ccccc2)CC1
Klebsiella aerogenes [1]
  MIC: > 500 µM
Klebsiella aerogenes [2]
  MIC: > 500 µM
Klebsiella aerogenes [9]
  inhibition: inactive

## COC(=O)CN1C(=O)N(CCCN2CCN(c3ccccc3)CC2)C(c2ccccc2)(c2ccccc2)C1=O
Klebsiella aerogenes [1]
  MIC: > 500 µM
Klebsiella aerogenes [2]
  MIC: > 500 µM
Klebsiella aerogenes [9]
  inhibition: inactive

## CN1C(=O)N(CCCCCN2CCN(c3ccccc3)CC2)C(c2ccccc2)(c2ccccc2)C1=O
Klebsiella aerogenes [1]
  MIC: > 500 µM
Klebsiella aerogenes [2]
  MIC: > 500 µM
Klebsiella aerogenes [8]
  fold change (FC): 4
Klebsiella aerogenes [9]
  inhibition: inactive

## CCOC(=O)N1CCN(CCCCCCCCN2C(=O)N(CC(=O)OC)C(=O)C2(c2ccccc2)c2ccccc2)CC1
Klebsiella aerogenes [1]
  MIC: 1250 µM (≈ 741 µg/mL)
Klebsiella aerogenes [2]
  MIC: 1250 µM (≈ 741 µg/mL)
Klebsiella aerogenes [3]
  inhibition: inactive
Klebsiella aerogenes [4]
  inhibition: inactive

## O=C(O)CN1C(=O)N(CCCN2CCCN3CCCN=C32)C(c2ccccc2)(c2ccccc2)C1=O
Klebsiella aerogenes [1]
  MIC: 1250 µM (≈ 612 µg/mL)
Klebsiella aerogenes [2]
  MIC: 1250 µM (≈ 612 µg/mL)
Klebsiella aerogenes [3]
  inhibition: inactive
Klebsiella aerogenes [4]
  inhibition: inactive

## CN1C(=O)N(CC(O)CN2CCN(c3ccccc3)CC2)C(c2ccccc2)(c2ccccc2)C1=O (configuration not stated)
Klebsiella aerogenes [1]
  MIC: > 500 µM
Klebsiella aerogenes [2]
  MIC: > 500 µM
Klebsiella aerogenes [9]
  inhibition: inactive

— ChEMBL document CHEMBL1914425, “Amine-alkyl derivatives of hydantoin: new tool to combat resistant bacteria” (2011)
